Measured values collected from several papers.
Each line is one published result; the experiments were not run side by side.
Organism: Bacillus subtilis
Read-out: microbial growth

Compound	assay	test system	setting	MIC
CCCCCCCCCCCC(=O)C(F)(F)P(=O)(O)O	–	ATCC23857	–	> 200 µg/mL
CCC1C(=NOCc2cn(-c3ccccc3)nn2)CC(c2ccccc2)OC1c1ccccc1 (stereo not shown)	broth dilution	MTCC121	24 h	25 µg/mL
Oc1cc(Cl)ccc1Oc1ccc(Cl)cc1Cl	–	–	–	1.8 µg/mL
CC1C(=NOCc2cn(-c3ccccc3)nn2)CC(c2ccccc2)OC1c1ccccc1 (stereo not shown)	broth dilution	MTCC121	24 h	50 µg/mL
CCCCCCCCCCCC(=O)OC[C@H]1O[C@@H](n2cc(C)c(=O)[nH]c2=O)C[C@@H]1OC(=O)c1ccc(C(C)(C)C)cc1	broth dilution	–	–	1 µg/mL
CCCCCCCCCCCCCCCC(=O)NP(=O)(O)O	–	ATCC23857	–	> 200 µg/mL
Cc1c(NN=C(C#N)C2=NC(=O)CS2)c(=O)n(-c2ccccc2)n1C	broth dilution	–	–	0.98 µg/mL
CO[C@@H]1[C@@H](OC(N)=O)[C@@H](O)[C@H](Oc2ccc3c(O)c(NC(=O)c4ccc(O)c(CC=C(C)C)c4)c(=O)oc3c2C)OC1(C)C	broth dilution	ATCC6633	–	< 6.25 µM
CCCCCCCC(=O)CP(=O)(O)O	–	ATCC23857	–	> 200 µg/mL
CCCCCCCCCC(=O)N[C@@H](Cc1c[nH]c2ccccc12)C(=O)N[C@H](CC(N)=O)C(=O)N[C@@H](CC(=O)O)C(=O)N[C@@H]1C(=O)NCC(=O)N[C@@H](CCCN)C(=O)N[C@@H](CC(=O)O)C(=O)N[C@H](C)C(=O)N[C@@H](CC(=O)O)C(=O)NCC(=O)N[C@H](CO)C(=O)N[C@@H]([C@H](C)CC(=O)O)C(=O)N[C@@H](CC(=O)c2ccccc2N)C(=O)O[C@@H]1C	broth dilution	168	–	0.25 µg/mL
